Assay results as given in ChEMBL document CHEMBL4706651, “Peripheral Selective Oxadiazolylphenyl Alanine Derivatives as Tryptophan Hydroxylase 1 Inhibitors for Obesity and Fatty Liver Disease” (J Med Chem, 2021).
Active and inactive are the calls of the source. The calls are words filed in the database; no cut-off is given here.

Tests used:
[1] = test system: Mus musculus; experiment: Anti-obesity activity in C57BL/6J mouse model of diet-induced obesity assessed as suppression of 5-HT levels in serum at 10 mg/kg, ip dosed daily for 1 week by LC-MS/MS analysis; type: functional, organism-based; conditions: time 1.0 weeks
[2] = test system: Mus musculus; experiment: Anti-obesity activity in C57BL/6J mouse model of diet-induced obesity assessed as suppression of 5-HT levels in brain at 10 mg/kg, ip dosed daily for 1 week by LC-MS/MS analysis; type: functional, organism-based; conditions: time 1.0 weeks
[3] = test system: Mus musculus; experiment: Anti-obesity activity in C57BL/6J mouse model of diet-induced obesity assessed as suppression of 5-HT levels in serum at 10 mg/kg, ip dosed daily for 8 weeks by LC-MS/MS analysis; type: functional, organism-based
Procedure, shortened: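 C57BL/6J mice, 12 weeks old, on high-fat diet (60% fat calories) were dosed daily ip with vehicle or 10 mg/kg for eight weeks. Serum was isolated from cardiac-puncture blood and 5-HT was quantified by LC-MS/MS. n = 5/group; means SEM.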

[4] = test system: Mus musculus; experiment: Anti-obesity activity in C57BL/6J mouse model of diet-induced obesity assessed as suppression of body weight gain at 10 mg/kg, ip dosed daily for 8 weeks […]; type: functional, organism-based
[5] = test system: Mus musculus; experiment: Anti-obesity activity in C57BL/6J mouse model of diet-induced obesity assessed as reduction in adipose tissues by measuring eWAT at 10 mg/kg, ip dosed daily for 8 weeks; type: functional, organism-based
Procedure, shortened: (§1)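 After eight weeks of daily ip dosing at 10 mg/kg with high-fat diet (60% fat calories) in C57BL/6J mice starting at 12 weeks, gross appearance of dissected eWAT, iWAT and BAT was photographed against a 1 cm × 1 cm grid.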

[6] = test system: Mus musculus; experiment: Anti-obesity activity in C57BL/6J mouse model of diet-induced obesity assessed as reduction in adipose tissues by measuring iWAT at 10 mg/kg, ip dosed daily for 8 weeks; type: functional, organism-based; procedure, shortened: as §1
[7] = test system: Mus musculus; experiment: Anti-obesity activity in C57BL/6J mouse model of diet-induced obesity assessed as reduction in adipose tissues by measuring BAT at 10 mg/kg, ip dosed daily for 8 weeks; type: functional, organism-based; procedure, shortened: as §1
[8] = test system: Mus musculus; experiment: Anti-obesity activity in C57BL/6J mouse model of diet-induced obesity assessed as reduction in adipocyte size in eWAT at 10 mg/kg, ip dosed daily for 8 weeks by H and E staining based histological analysis; type: functional, organism-based
Procedure, shortened: (§2)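 C57BL/6J mice, 12 weeks old, given daily ip vehicle or drug during 8 weeks of high-fat diet (60% fat calories). Sacrificed after 6 h fasting. Five-micron paraffin sections of eWAT, iWAT and BAT were deparaffinized and stained with H&E. Crown-like structures, adipocyte size, lipid droplets and multilocular cells were assessed. Scale bar 100 μm.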

[9] = test system: Mus musculus; experiment: Anti-obesity activity in C57BL/6J mouse model of diet-induced obesity assessed as reduction in adipocyte size in iWAT at 10 mg/kg, ip dosed daily for 8 weeks by H and E staining based histological analysis; type: functional, organism-based; procedure, shortened: as §2
[10] = test system: Mus musculus; experiment: Anti-obesity activity in C57BL/6J mouse model of diet-induced obesity assessed as increase in multilocular adipocytes at 10 mg/kg, ip dosed daily for 8 weeks by H and E staining based histological analysis; type: functional, organism-based; procedure, shortened: as §2
[11] = test system: Mus musculus; experiment: Anti-obesity activity in C57BL/6J mouse model of diet-induced obesity assessed as increase in VCO2 at 10 mg/kg, ip dosed daily for 8 weeks by indirect calorimetry; type: functional, organism-based
Procedure, shortened: (§3)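 Daily ip dosing of C57BL/6J mice on high-fat diet (60% fat calories), starting at 12 weeks of age, for eight weeks. Mice were housed singly in an eight-chamber open-circuit indirect calorimetry system and monitored for 72 h in the fed state. VO2 and VCO2 were recorded. RER = VCO2/VO2; heat production = (3.185 + 1.232 × RER) × VO2. n = 5/group; means SEM.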

[12] = test system: Mus musculus; experiment: Anti-obesity activity in C57BL/6J mouse model of diet-induced obesity assessed as increase in heat production at 10 mg/kg, ip dosed daily for 8 weeks by indirect calorimetry; type: functional, organism-based; procedure, shortened: as §3
[13] = test system: Mus musculus; experiment: Anti-obesity activity in C57BL/6J mouse model of diet-induced obesity assessed as induction of thermogenic activity by measuring increase in Ucp1 mRNA expression in iWAT at 10 mg/kg, ip dosed daily for 8 weeks by RT-PCR analysis; type: functional, organism-based
Procedure, shortened: (§4)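 C57BL/6J mice fed a 60% fat-calorie diet from 12 weeks of age, dosed ip daily for eight weeks. For Ucp1 mRNA, total RNA was extracted from BAT or iWAT with TRIzol and analysed by quantitative RT-PCR as relative expression. UCP1 protein was detected by immunohistochemistry on five-micron paraffin sections. n = 5/group.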

[14] = test system: Mus musculus; experiment: Anti-obesity activity in C57BL/6J mouse model of diet-induced obesity assessed as induction of thermogenic activity by measuring increase in Ucp1 protein expression in BAT at 10 mg/kg, ip dosed daily for 8 weeks immunohistochemistry; type: functional, organism-based; procedure, shortened: as §4
[15] = test system: Mus musculus; experiment: Anti-obesity activity in C57BL/6J mouse model of diet-induced obesity assessed as induction of thermogenic activity by measuring increase in Ucp1 protein expression in iWAT at 10 mg/kg, ip dosed daily for 8 weeks immunohistochemistry; type: functional, organism-based; procedure, shortened: as §4
[16] = test system: Mus musculus; experiment: Anti-hepatic steatosis activity in C57BL/6J mouse model of diet-induced obesity assessed as reduction in hepatic triacylglycerol at 10 mg/kg, ip dosed daily for 8 weeks colorimetry; type: functional, organism-based
[17] = biological target: T1, Tryptophan 5-hydroxylase 1 (Homo sapiens) (UniProt P17752); experiment: Inhibition of Tryptophan hydroxylase 1 (unknown origin) at 1 uM incubated for 4 hrs by fluorescence based assay
T1 sequence (whole entry): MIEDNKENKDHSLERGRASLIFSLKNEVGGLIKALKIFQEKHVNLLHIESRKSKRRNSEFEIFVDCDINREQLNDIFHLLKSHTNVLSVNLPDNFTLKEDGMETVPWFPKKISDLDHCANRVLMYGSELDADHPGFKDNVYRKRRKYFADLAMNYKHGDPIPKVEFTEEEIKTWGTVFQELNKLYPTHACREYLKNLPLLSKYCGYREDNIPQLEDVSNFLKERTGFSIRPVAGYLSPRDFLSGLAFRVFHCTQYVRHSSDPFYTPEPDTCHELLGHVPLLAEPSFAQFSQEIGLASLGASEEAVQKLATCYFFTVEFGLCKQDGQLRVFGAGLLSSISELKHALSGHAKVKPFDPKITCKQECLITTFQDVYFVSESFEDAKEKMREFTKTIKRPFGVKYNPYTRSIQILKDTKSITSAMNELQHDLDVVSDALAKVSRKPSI
Procedure, shortened: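 TPH1 activity was measured with a commercial fluorescence kit. Compound in DMSO was mixed with TPH1 enzyme (320 ng/reaction), then reaction solution was added. The plate was sealed, cooled to 4 °C, shaken and incubated 4 h. Quench solution was added, and fluorescence was read at ex 300 nm / em 360 nm.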

[18] = Stability in rat liver microsomes assessed as parent compound remaining level after 30 mins; type: ADME, Microsome; conditions: read-out: Stabilty
[19] = Stability in human liver microsomes assessed as parent compound remaining level after 30 mins; type: ADME, Microsome; conditions: read-out: Stabilty
[20] = biological target: CYP2C9 (Homo sapiens, UniProt P11712); experiment: Inhibition of CYP2C9 (unknown origin) at 10 uM relative to control; type: ADME
[21] = biological target: CYP2D6 (Homo sapiens, UniProt P10635); experiment: Inhibition of CYP2D6 (unknown origin) at 10 uM relative to control; type: ADME
Chain of CYP2D6 (P10635 whole entry): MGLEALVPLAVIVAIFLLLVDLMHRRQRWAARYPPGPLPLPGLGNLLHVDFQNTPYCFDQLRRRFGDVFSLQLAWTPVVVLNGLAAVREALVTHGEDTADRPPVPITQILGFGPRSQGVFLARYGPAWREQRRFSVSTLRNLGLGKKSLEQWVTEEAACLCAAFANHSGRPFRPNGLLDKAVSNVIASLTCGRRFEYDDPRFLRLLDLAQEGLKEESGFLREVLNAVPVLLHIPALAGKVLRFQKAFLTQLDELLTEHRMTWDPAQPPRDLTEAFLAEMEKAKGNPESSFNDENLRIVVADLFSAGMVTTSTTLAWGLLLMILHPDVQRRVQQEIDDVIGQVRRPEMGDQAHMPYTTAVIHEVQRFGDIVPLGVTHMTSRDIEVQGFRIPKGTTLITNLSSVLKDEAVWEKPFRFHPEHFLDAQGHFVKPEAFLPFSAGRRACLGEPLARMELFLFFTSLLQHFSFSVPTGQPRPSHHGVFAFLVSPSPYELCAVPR

Chain of CYP2C9 (P11712 whole entry): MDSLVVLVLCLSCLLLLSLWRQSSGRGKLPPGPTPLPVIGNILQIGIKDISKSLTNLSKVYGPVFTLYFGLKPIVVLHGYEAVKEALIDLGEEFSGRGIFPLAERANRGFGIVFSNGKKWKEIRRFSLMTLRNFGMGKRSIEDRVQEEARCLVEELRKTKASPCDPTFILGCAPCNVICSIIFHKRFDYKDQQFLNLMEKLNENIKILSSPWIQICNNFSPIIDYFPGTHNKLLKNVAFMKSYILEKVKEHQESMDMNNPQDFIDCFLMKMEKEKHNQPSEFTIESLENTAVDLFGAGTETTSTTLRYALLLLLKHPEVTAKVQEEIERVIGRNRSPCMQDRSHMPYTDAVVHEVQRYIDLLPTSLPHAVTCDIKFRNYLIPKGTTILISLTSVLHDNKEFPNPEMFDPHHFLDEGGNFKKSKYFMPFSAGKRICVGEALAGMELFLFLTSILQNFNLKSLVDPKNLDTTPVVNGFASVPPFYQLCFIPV

- inhibition [17]: 100%
- remaining at 0.5 h [18]: 85%
- remaining at 0.5 h [19]: 92%
- inhibition at 10 µM [20]: < 1%
- inhibition at 10 µM [21]: < 1%
Structure (SMILES): COc1ccc(-c2nc(-c3ccc(C[C@H](N)C(=O)O)cc3)no2)cc1-c1ccc(O)cc1.Cl
- Activity [1]: Active
- Activity [2]: inactive
- Activity [3]: Active
- Activity [4]: Active
- Activity [5]: Active
- Activity [6]: Active
- Activity [7]: Active
- Activity [8]: Active
- Activity [9]: Active
- Activity [10]: Active
- Activity [11]: Active
- Activity [12]: Active
- Activity [13]: Active
- Activity [14]: Active
- Activity [15]: inactive
- Activity [16]: Active
